Key:
[1] = tested on: Yellow fever virus; test: Antiviral activity against Yellow fever virus 17D expressing IRES-luciferase gene infected in BHK cells assessed as inhibition of viral production after 36 hrs by luciferase reporter assay relative to control; format: functional
Procedure, shortened: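 Controls: uninfected, infected, and DMSO-treated infected cells. After ~36 h at 37 °C, 5% CO2, cells lysed and firefly luciferase luminescence read. IC50 from nonlinear regression versus DMSO-treated infected cells.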

[2] = Growth inhibition of BHK15 cells after 36 hrs by XTT assay; format: cell-based, Mesocricetus auratus; conditions: hamster
Procedure, shortened: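 Uninfected confluent BHK-15 cells (MEM, 10% FBS) overlaid with serial compound dilutions from DMSO stocks, ~36 h at 37 °C, 5% CO2. Medium replaced, XTT substrate added, 2 h at 37 °C, then OD450 read. GI50 calculated relative to cells given 1% DMSO.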

[3] = tested on: Yellow fever virus; test: Antiviral activity against Yellow fever virus 17D expressing IRES-luciferase gene infected in BHK cells assessed as inhibition of viral production at 50 uM after 36 hrs by luciferase reporter assay; format: functional, cell-based
[4] = Therapeutic index, ratio of GI50 for BHK15 cells to EC50 for Yellow fever virus 17D; format: cell-based; conditions: hamster, read-out: TI
[5] = Half life in rat plasma; format: ADME
Procedure, shortened: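 Reconstituted lyophilized rat plasma warmed 15 min at 37 °C, diluted with 0.01 M saline to 80% plasma, then warmed 5 min more. Compound in DMSO added; mixture kept at 37 °C. Timed aliquots quenched in methanol and centrifuged; supernatants analysed by C18 HPLC (85:15 methanol/water, room temperature). Half-life from regression of concentration versus time.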

| SMILES | inhibition (INH) [1] | GI50 at 36 h [2] | EC50 [3] | selectivity ratio [4] | half-life [5] |
| --- | --- | --- | --- | --- | --- |
| CC(=O)c1sc(-c2ccc(Cl)cc2)nc1C(Br)Br | 99.9% | 83.5 µM | 1.3 µM | – | – |
| COC(=O)c1sc(-c2ccc(Cl)cc2)nc1CS(C)(=O)=O | -74.7% | – | – | – | – |
| O=C(NC[C@@H](O)CO)c1sc(-c2ccc(Cl)cc2)nc1C(Br)Br | 99.9% | 158 µM | 1.1 µM | – | – |
| CN(C)C(=O)c1sc(-c2ccc(Cl)cc2)nc1C=O | 5.5% | – | – | – | – |
| COC(=O)c1sc(-c2ccc(Cl)cc2)nc1C(Cl)Cl | 99.9% | 34.1 µM | 52.8 µM | – | – |
| COC(=O)c1nc(-c2ccc(Cl)cc2)sc1C(=O)OC | 30.1% | – | – | – | – |
| CCOC(=O)c1sc(-c2ccc(Cl)cc2)nc1C(Br)Br | 98.1% | 94.6 µM | 8.7 µM | – | – |
| C#CCNC(=O)c1sc(-c2ccc(Cl)cc2)nc1C(Br)Br | 99.7% | 23.9 µM | 1.7 µM | – | – |
| COCc1nc(-c2ccc(Cl)cc2)sc1C(=O)OC | 38.1% | 388 µM | 158 µM | – | – |
| CCSC(=O)c1sc(-c2ccc(Cl)cc2)nc1C(Br)Br | 99.7% | 81.4 µM | 1.6 µM | – | – |
| CCNC(=O)c1sc(-c2ccc(Cl)cc2)nc1C(Br)Br | 99.9% | 33.3 µM | 2.7 µM | – | – |
| CCN(CC)C(=O)c1sc(-c2ccc(Cl)cc2)nc1C(Br)Br | 99.8% | 63.5 µM | 13.7 µM | – | – |
| COC(=O)c1sc(-c2ccc(Cl)cc2)nc1C#N | 7.8% | – | – | – | – |
| CC(C)OC(=O)c1sc(-c2ccc(Cl)cc2)nc1C(Br)Br | 84.4% | 372 µM | 19.9 µM | – | – |
| COC(=O)c1sc(-c2ccc(Cl)cc2)nc1C=O | 99.9% | 36.4 µM | 42.8 µM | – | – |
| O=C(NCCO)c1sc(-c2ccc(Cl)cc2)nc1C(Br)Br | 99.8% | 40.8 µM | 2.9 µM | – | – |
| COC(=O)c1sc(-c2ccc(Cl)cc2)nc1C(Br)Br | 99.6% | 222 µM | 2.8 µM | 79 | 1.42 h |
| CCc1nc(-c2ccc(Cl)cc2)sc1C(=O)OC | -56.7% | – | – | – | – |

| SMILES | inhibition (INH) [1] | GI50 at 36 h [2] | EC50 [3] | selectivity ratio [4] | half-life [5] |
| --- | --- | --- | --- | --- | --- |
| COC(=O)c1sc(-c2ccc(Cl)cc2)nc1CBr | 99.9% | 74.6 µM | 1.6 µM | – | – |
| NC(=O)c1sc(-c2ccc(Cl)cc2)nc1C(Br)Br | 99.8% | 99.7 µM | 1.7 µM | – | – |
| COC(=O)c1nc(-c2ccc(Cl)cc2)sc1-c1nc(C)no1 | 1.5% | – | – | – | – |
| CNC(=O)c1sc(-c2ccc(Cl)cc2)nc1COC | 99.7% | 50.8 µM | 2.9 µM | – | – |
| CONC(=O)c1sc(-c2ccc(Cl)cc2)nc1C(Br)Br | 93.6% | 81.4 µM | 1.7 µM | – | – |
| CNC(=O)c1sc(-c2ccc(Cl)cc2)nc1C=O | 37.5% | – | – | – | – |
| O=C(N[C@@H]1OC(CO)C(O)[C@H](O)[C@H]1O)c1sc(-c2ccc(Cl)cc2)nc1C(Br)Br (single isomer, unassigned) | 43.4% | – | – | – | – |
| CN(C)/C=C/C(=O)c1sc(-c2ccc(Cl)cc2)nc1C(Br)Br | 99.8% | 38.2 µM | 11.4 µM | – | – |
| C=CCNC(=O)c1sc(-c2ccc(Cl)cc2)nc1C(Br)Br | 99.9% | 40.8 µM | 1.6 µM | – | – |
| CN(C)C(=O)c1sc(-c2ccc(Cl)cc2)nc1C(Br)Br | 93.2% | 163 µM | 20 µM | – | – |
| COCc1nc(-c2ccc(Cl)cc2)sc1C(=O)N(C)C | 11.3% | – | – | – | – |
| CCOC(=O)c1sc(-c2ccc(Cl)cc2)nc1-c1ccco1 | 50.3% | 465 µM | 311 µM | – | – |
| CSC(=O)c1sc(-c2ccc(Cl)cc2)nc1C(Br)Br | 99.6% | 369 µM | 1.4 µM | 256 | 24.7 h |
| Cc1noc(-c2sc(-c3ccc(Cl)cc3)nc2C=O)n1 | 99.6% | 163 µM | 26.5 µM | – | – |
| CNC(=O)c1sc(-c2ccc(Cl)cc2)nc1C(Br)Br | 99.7% | 74.6 µM | 1.8 µM | – | – |
| COC(=O)c1sc(-c2ccc(Cl)cc2)nc1C(C)(C)C | 20.9% | – | – | – | – |
| COC(=O)c1nc(-c2ccc(Cl)cc2)sc1C(=O)N(C)C | 74% | 99.7 µM | 51 µM | – | – |
| COC(=O)c1sc(-c2ccc(Cl)cc2)nc1C(C)C | 14.7% | 49.6 µM | 58.7 µM | – | – |

From ChEMBL document CHEMBL1765083, “Design, synthesis, and biological evaluation of thiazoles targeting flavivirus envelope proteins” (J Med Chem, 2011)
